Results on eleven molecules are retold here after ChEMBL document CHEMBL4732138, “Evaluation of the Structure-Activity Relationship of Microtubule-Targeting 1,2,4-Triazolo[1,5-a]pyrimidines Identifies New Candidates for Neurodegenerative Tauopathies” (J Med Chem, 2021).

One may read the logD as the decadic logarithm of the distribution of all forms, ionised or not, between an organic phase and buffer at a given pH.

Data set [1] addresses T1, Tubulin (Homo sapiens) (UniProt P68371+Q9H4B7+P0DPH7+P68366+Q13509+Q71U36+P04350+Q3ZCM7+P07437+P68363+Q9BQE3+Q6PEY2+Q13885+Q9BVA1+Q9BUF5). Put plainly: Stabilization of microtubules in human QBI293 cells assessed as fold change in alpha tubulin levels at 10 uM after 4 hrs by ELISA relative to DMSO. It counts as cell-based. The essentials:
(§1)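 QBI293 cells were grown in DMEM with 10% FBS, 2 mM L-glutamine and penicillin/streptomycin, then plated at 6 × 10^5 cells/well and left overnight. Medium was replaced with fresh medium holding vehicle (DMSO) or compound, and cells were incubated 4 h. Whole-cell extract supernatants were protein-normalized by BCA assay. AcTub and α-tubulin were quantified by ELISA against standard curves. Values are fold-change over DMSO, analysed by one-way ANOVA.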
(In an ELISA, binding on a coated surface is turned into a signal by an enzyme label.)

Data set [2] deals with T1, Tubulin (Homo sapiens). The data set is described as follows: Stabilization of microtubules in human QBI293 cells assessed as fold change in acetylated tubulin levels at 10 uM after 4 hrs by ELISA relative to DMSO. The data set is classed as cell-based. Put shortly: as §1
The target in data set [3] is T1, Tubulin (Homo sapiens). The data set is described as follows: Stabilization of microtubules in human QBI293 cells assessed as fold change in alpha tubulin levels at 1 uM after 4 hrs by ELISA relative to DMSO. It counts as cell-based. Put shortly: as §1
Data set [4] deals with T1, Tubulin (Homo sapiens). The data set is described as follows: Stabilization of microtubules in human QBI293 cells assessed as fold change in acetylated tubulin levels at 1 uM after 4 hrs by ELISA relative to cevipabulin. It counts as cell-based.
Data set [5] concerns the target T1, Tubulin (Homo sapiens). The data set is described as follows: Stabilization of microtubules in human QBI293 cells assessed as fold change in acetylated tubulin levels at 1 uM after 4 hrs by ELISA relative to DMSO. It counts as cell-based. Put shortly: as §1
For data set [6], the target named is T1, Tubulin (Homo sapiens). The data set is described as follows: Stabilization of microtubules in human QBI293 cells assessed as decrease in alpha-tubulin levels at 1 to 10 uM after 4 hrs by ELISA relative to control. As to conditions: dose 1-10 µM. It counts as cell-based. Also on record: scale not given: the % may be the effect or the level left. Put shortly:
(§2)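 QBI293 cells are grown in DMEM with 10% FBS, 2 mM L-glutamine and penicillin/streptomycin, plated at 6 × 10^5 cells/well and incubated overnight. […] Acetyl- and total α-tubulin in whole-cell extract supernatants are measured by ELISA against standard curves, with protein by BCA. Values are fold-change over DMSO; AcTub is also given relative to 100 nM cevipabulin positive control. Significance is by one-way ANOVA.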

In data set [7] the target is T1, Tubulin (Homo sapiens). Put plainly: Stabilization of microtubules in human QBI293 cells assessed as fold change in acetylated tubulin levels at 10 uM after 4 hrs by ELISA relative to cevipabulin. The data set is classed as cell-based.
A short description of data set [8]: n-octanol-water distribution coefficient, log D of the compound at pH 7.4 by shake flask method. The data set is classed as physicochemical. The following applies: n-octanol/water, read-out: logD. Put shortly:
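Distribution coefficient between n-octanol and water at pH 7.4, measured by shake-flask method.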

Data set [9] has as its target T1, Tubulin (Homo sapiens). The data set is described as follows: Stabilization of microtubules in human QBI293 cells assessed as increase in acetylated tubulin levels after 4 hrs by ELISA. The data set is classed as cell-based. Put shortly:
as §2

With `Cc1cc(F)c(-c2c(Cl)nc3ncnn3c2N[C@@H](C)C(F)(F)F)c(F)c1`, the fold change (FC) in data set [1] was 0.78; in [2], 2.73; in [3], 0.99; in [4] it was 0.28; in [5], 1.62; in data set [7], 0.48. Also, the Activity in data set [6] is over 15%.
Turning to `C[C@H](Nc1c(-c2c(F)cc(O)cc2F)c(Cl)nc2ncnn12)C(F)(F)F`, the fold change (FC) in data set [1] was 0.57; in data set [2] it was 4.11; in data set [3], 0.84; in [4], 0.23; in data set [5], 1.22; in data set [7], 0.77. Further, in data set [6], the Activity is over 15%.
For the molecule `CC(C)[C@@H](C)Nc1c(-c2c(F)cccc2F)c(Cl)nc2ncnn12`, the fold change (FC) in [1] was determined as 0.96; in data set [2] it was 4.88; in data set [3] it was 1; in data set [4] it was 0.96; in [5], 4.36; in data set [7], 1.07. Moreover, the logD in data set [8] stood at 3.16.
As for `CC(C)[C@@H](C)Nc1c(-c2ccccc2F)c(Cl)nc2ncnn12`, the fold change (FC) was found to be 1.04 in data set [1]; 2.1 in data set [2]; 1 in data set [3]; 0.2 in [4]; 0.95 in data set [5]; 0.43 in data set [7]. In addition, the logD in [8] stood at 2.95.
In the case of `C[C@H](Nc1c(-c2c(F)cc(Cl)cc2F)c(Cl)nc2ncnn12)C(F)(F)F`, the fold change (FC) in data set [1] worked out at 0.81; in data set [2], 4.28; in data set [3], 0.93; in data set [4] it was 0.31; in data set [5], 1.88; in data set [7], 0.7. In addition, the Activity in data set [6] was over 15%.
Take `CSc1cc(F)c(-c2c(Cl)nc3ncnn3c2N[C@@H](C)C(F)(F)F)c(F)c1`: the fold change (FC) in [1] amounted to 0.56; in data set [2], 2.23; in [3], 0.88; in data set [4], 0.27; in data set [5] it was 1.75; in data set [7] it was 0.35. Also, in data set [6], the Activity is over 15%.
For the molecule `N#Cc1ccc(-c2c(Cl)nc3ncnn3c2N2CCCCCC2)c(F)c1`, the fold change (FC) in data set [1] came out at 0.99; in data set [2] it was 12.6; in data set [3], 1.04; in data set [4], 0.55; in data set [5], 7.17; in data set [7], 0.97. In addition, in [8], the logD came out at 3.15.
Take `C[C@H](Nc1c(-c2c(F)cc(OCCCO)cc2F)c(Cl)nc2ncnn12)C(F)(F)F`: the Activity in data set [6] was over 15%.
In the case of `CO[C@H]1C[C@H]2CC[C@@H](C1)N2c1c(-c2c(F)cc(F)cc2F)c(Cl)nc2ncnn12`, the fold change (FC) came to 1.38 in [1]; 7.43 in [2]; 1.12 in data set [3]; 0.54 in data set [4]; 3.65 in [5]; 1.11 in data set [7]. The logD in [8] was determined as 3.38. The Activity result in [9] was “Dose-dependent effect”.
For the molecule `CO[C@H]1C[C@H]2CC[C@@H](C1)N2c1c(-c2c(F)cc(C#N)cc2F)c(Cl)nc2ncnn12`, the fold change (FC) turned out to be 1 in data set [1]; 4.32 in [2]; 0.99 in data set [3]; 0.64 in data set [4]; 2.61 in data set [5]; 1.06 in data set [7]. For the same molecule, the pH-dependent lipophilicity (logD) in data set [8] worked out at 2.74.
As to `C[C@@H](Nc1c(-c2ccc(C#N)cc2F)c(Cl)nc2ncnn12)C(C)(C)C`, the fold change (FC) is 0.93 in [1]; 7.67 in data set [2]; 0.86 in data set [3]; 0.71 in data set [4]; 4.41 in [5]; 1.24 in data set [7]. Besides, the pH-dependent lipophilicity (logD) in data set [8] was 2.86.
